# Measurements from the M2OR odorant receptor database.
# Where a chain is given by its changes, count along the chain named.
# Columns and labels:
# Settings in all cases: stereoisomer not certain
# [1] = molecular target: T1, OR2T34 (Homo sapiens) (UniProt Q8NGX1)
# T1 sequence (whole entry): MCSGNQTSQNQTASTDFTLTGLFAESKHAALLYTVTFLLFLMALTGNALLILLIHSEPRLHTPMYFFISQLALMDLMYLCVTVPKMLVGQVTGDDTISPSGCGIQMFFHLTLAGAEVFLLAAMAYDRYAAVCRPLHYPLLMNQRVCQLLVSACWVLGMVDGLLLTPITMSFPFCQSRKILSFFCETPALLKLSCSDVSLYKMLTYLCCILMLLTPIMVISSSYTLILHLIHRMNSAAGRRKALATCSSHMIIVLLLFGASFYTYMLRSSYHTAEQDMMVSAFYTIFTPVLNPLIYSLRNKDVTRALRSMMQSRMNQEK
# Outline: (§1)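 Each entry records the cell line, G-protein, co-transfected protein and tags used. Methods varied with the source, often transient luciferase assays in mammalian cell lines. A receptor–molecule pair is called responsive (active) if the original authors judged its signal statistically different from baseline and non-responsive (inactive) otherwise.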
# [2] = molecular target: T2, OR2T33 (Homo sapiens) (UniProt Q8NG76)
# T2 sequence (whole entry): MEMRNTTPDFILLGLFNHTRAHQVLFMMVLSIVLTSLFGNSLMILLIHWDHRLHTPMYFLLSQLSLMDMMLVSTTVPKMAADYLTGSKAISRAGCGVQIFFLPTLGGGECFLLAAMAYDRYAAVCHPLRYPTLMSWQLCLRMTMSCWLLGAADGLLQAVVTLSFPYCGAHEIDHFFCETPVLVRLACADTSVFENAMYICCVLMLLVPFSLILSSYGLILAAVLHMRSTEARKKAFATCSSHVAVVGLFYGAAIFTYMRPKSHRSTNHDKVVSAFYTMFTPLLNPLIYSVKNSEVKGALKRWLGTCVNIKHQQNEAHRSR
# Outline: as §1
# [3] = molecular target: T3, OR2T35 (Homo sapiens) (UniProt Q8NGX2)
# T3 sequence (whole entry): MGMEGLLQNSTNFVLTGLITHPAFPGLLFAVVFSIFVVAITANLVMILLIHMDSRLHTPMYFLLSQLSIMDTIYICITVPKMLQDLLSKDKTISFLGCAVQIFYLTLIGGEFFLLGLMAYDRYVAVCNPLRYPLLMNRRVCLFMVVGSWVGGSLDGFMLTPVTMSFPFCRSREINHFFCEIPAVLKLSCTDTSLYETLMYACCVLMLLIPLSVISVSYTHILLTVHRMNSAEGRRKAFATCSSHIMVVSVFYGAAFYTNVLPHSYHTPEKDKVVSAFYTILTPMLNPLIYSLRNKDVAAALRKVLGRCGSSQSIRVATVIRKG
# Outline: as §1
# [4] = molecular target: T4, OR2T4 (Homo sapiens) (UniProt Q8NH00)
# T4 sequence (whole entry): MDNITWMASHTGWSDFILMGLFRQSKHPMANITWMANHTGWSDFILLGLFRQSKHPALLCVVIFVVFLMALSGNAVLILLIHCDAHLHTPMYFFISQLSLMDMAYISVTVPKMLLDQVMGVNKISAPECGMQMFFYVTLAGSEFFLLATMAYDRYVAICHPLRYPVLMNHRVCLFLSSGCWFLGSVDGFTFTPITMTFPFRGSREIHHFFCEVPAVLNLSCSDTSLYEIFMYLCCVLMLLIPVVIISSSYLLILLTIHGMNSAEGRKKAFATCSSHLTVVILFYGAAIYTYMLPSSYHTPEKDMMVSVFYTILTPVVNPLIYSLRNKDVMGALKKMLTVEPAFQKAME
# Outline: as §1
# [5] = molecular target: T5, OR2T5 (Homo sapiens) (UniProt Q6IEZ7)
# T5 sequence (whole entry): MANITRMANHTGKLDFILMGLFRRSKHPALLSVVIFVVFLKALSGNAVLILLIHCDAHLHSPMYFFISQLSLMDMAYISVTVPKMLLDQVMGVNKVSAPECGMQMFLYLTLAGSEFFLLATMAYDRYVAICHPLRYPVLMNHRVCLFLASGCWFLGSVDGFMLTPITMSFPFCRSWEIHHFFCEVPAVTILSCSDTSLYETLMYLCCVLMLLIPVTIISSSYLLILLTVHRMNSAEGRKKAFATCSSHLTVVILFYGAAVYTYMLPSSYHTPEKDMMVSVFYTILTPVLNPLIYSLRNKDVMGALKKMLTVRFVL
# Outline: as §1
# [6] = molecular target: T6, OR2T6 (Homo sapiens) (UniProt Q8NHC8)
# T6 sequence (whole entry): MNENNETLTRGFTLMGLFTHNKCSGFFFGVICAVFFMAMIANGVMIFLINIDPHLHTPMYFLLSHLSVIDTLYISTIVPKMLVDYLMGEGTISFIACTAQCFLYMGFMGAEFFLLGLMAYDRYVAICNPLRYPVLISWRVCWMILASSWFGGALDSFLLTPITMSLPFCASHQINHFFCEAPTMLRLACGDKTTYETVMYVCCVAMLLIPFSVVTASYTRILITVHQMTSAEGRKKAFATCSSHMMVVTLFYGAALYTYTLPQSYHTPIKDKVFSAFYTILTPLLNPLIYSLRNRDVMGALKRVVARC
# Outline: as §1
# [7] = molecular target: T7, OR2T7 (Homo sapiens) (UniProt P0C7T2)
# T7 sequence (whole entry): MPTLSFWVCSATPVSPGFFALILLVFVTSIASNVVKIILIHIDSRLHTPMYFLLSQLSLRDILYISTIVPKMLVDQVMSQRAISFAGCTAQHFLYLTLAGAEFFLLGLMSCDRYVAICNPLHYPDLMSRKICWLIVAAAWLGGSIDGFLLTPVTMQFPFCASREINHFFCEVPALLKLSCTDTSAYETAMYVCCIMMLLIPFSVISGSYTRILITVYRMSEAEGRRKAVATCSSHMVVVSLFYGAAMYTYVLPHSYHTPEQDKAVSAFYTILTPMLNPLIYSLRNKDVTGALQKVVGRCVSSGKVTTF
# Outline: as §1
# [8] = molecular target: T8, OR2T8 (Homo sapiens) (UniProt A6NH00)
# T8 sequence (whole entry): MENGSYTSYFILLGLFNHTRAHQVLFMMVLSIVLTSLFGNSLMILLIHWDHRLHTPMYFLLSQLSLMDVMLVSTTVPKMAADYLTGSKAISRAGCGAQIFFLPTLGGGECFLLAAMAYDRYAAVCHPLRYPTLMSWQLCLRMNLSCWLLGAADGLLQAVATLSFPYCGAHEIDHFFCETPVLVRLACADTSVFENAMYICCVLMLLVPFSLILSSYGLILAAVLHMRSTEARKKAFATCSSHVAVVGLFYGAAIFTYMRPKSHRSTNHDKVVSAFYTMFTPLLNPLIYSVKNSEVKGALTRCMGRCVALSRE
# Outline: as §1
# [9] = molecular target: T9, OR2V1 (Homo sapiens) (UniProt Q8NHB1)
# T9 sequence (whole entry): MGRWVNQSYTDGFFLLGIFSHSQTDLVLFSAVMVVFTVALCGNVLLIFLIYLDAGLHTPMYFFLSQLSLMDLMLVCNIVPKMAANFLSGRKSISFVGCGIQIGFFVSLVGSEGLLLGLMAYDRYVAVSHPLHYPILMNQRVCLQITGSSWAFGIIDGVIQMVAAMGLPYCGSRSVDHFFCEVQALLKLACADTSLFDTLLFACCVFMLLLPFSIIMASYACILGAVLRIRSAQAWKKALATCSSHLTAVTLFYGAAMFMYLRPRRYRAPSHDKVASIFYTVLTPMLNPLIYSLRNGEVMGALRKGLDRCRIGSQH
# Outline: as §1
# [10] = molecular target: T10, OR2V2 (Homo sapiens) (UniProt Q96R30)
# T10 sequence (whole entry): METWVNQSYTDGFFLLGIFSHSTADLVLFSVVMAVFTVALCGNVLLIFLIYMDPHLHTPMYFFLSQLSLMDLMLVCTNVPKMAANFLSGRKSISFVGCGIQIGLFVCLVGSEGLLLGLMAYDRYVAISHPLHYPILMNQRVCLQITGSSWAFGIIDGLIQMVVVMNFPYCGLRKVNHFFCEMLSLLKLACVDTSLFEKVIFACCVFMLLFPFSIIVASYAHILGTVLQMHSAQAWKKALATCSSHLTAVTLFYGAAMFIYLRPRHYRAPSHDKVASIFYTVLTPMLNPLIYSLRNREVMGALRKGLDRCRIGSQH
# Outline: as §1
# [11] = molecular target: T11, OR2W1 (Homo sapiens) (UniProt Q9Y3N9)
# T11 sequence (whole entry): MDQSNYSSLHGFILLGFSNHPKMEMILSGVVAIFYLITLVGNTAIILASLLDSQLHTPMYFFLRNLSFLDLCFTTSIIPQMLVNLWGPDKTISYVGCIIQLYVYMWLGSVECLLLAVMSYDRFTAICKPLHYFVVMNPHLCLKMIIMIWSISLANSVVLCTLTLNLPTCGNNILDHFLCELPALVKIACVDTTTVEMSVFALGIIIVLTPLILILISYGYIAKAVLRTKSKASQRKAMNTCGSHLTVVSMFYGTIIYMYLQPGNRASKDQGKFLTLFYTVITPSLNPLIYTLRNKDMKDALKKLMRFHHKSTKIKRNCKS
# Outline: as §1
# [12] = tested on: T12, OR2W1
# T12 sequence (whole entry): T11 sequence (whole entry) with D296N
# Outline: as §1
# [13] = tested on: T13, OR2W1; remark: listed apart in the source
# T13 sequence (whole entry): T11 sequence (whole entry) with M81V
# Outline: as §1
smiles,measurement,setting,value
CCCCCC1COCCC1OC(C)=O (stereo unspecified),odorant receptor agonist call,[1],inactive
CC(CO)CS (stereo unspecified),odorant receptor agonist call,[2],inactive
same,odorant receptor agonist call,[1],inactive
same,odorant receptor agonist call,[3],inactive
same,odorant receptor agonist call,[4],inactive
same,odorant receptor agonist call,[5],inactive
same,odorant receptor agonist call,[6],inactive
same,odorant receptor agonist call,[7],inactive
same,odorant receptor agonist call,[8],inactive
same,odorant receptor agonist call,[9],inactive
same,odorant receptor agonist call,[10],inactive
same,odorant receptor agonist call,[11],inactive
CCCCC(=O)C(C)=O,odorant receptor agonist call,[4],inactive
same,odorant receptor agonist call,[11],inactive
CCCCCCCC(=O)OC,odorant receptor agonist call,[4],inactive
CCCCCCCCCCCCCCC(=O)O,odorant receptor agonist call,[4],inactive
CC(O)C(=O)[O-].[H+] (stereo unspecified),odorant receptor agonist call,[4],inactive
CCCCCCCCCCCC(=O)OC,odorant receptor agonist call,[4],inactive
CCCCCCCCCCCC(=O)O,odorant receptor agonist call,[4],inactive
CC(=O)OCc1ccccc1,odorant receptor agonist call,[1],inactive
same,odorant receptor agonist call,[11],active
CC(C=O)Cc1ccc(C(C)(C)C)cc1 (stereo unspecified),odorant receptor agonist call,[4],active
CCCCCCCCCCCCO,odorant receptor agonist call,[4],inactive
CCCCOCC(C)O (stereo unspecified),odorant receptor agonist call,[4],inactive
CCCCCCCCCCCCCC(=O)OC,odorant receptor agonist call,[4],inactive
CCCCCCCCCCCCCC(=O)O,odorant receptor agonist call,[4],inactive
CCCCCCCCCCCCCCCCCC(=O)OC,odorant receptor agonist call,[4],inactive
COc1ccc2[nH]cc(CCNC(C)=O)c2c1,odorant receptor agonist call,[4],inactive
CCCC(=O)CC,odorant receptor agonist call,[4],inactive
CC(C)=CCCC(C)=CCCC(C)=CCO,odorant receptor agonist call,[4],inactive
CCC(=O)O,odorant receptor agonist call,[4],inactive
same,odorant receptor agonist call,[11],inactive
CCCCC1CCC(=O)O1 (stereo unspecified),odorant receptor agonist call,[1],inactive
same,odorant receptor agonist call,[11],active
same,odorant receptor agonist call,[12],active
same,odorant receptor agonist call,[13],active
CC(CC=O)c1ccccc1 (stereo unspecified),odorant receptor agonist call,[4],inactive
CCCCCCCCCCCCCCCCCC(=O)OCC,odorant receptor agonist call,[4],inactive
OCc1ccccc1,odorant receptor agonist call,[1],inactive
same,odorant receptor agonist call,[11],inactive
CCCCCCCCCCCCCCCCCC(=O)[O-].[H+],odorant receptor agonist call,[4],inactive
CCCCCCCCCCCCCC(=O)OCC,odorant receptor agonist call,[4],inactive
Cc1cnc(C)cn1,odorant receptor agonist call,[4],inactive
CCCO,odorant receptor agonist call,[4],inactive
CC(C)(C)c1ccccc1,odorant receptor agonist call,[4],inactive
CCCCCCCCCCCCCCCC(=O)OCC,odorant receptor agonist call,[4],inactive
C=C1CCC2CC1C2(C)C (stereo unspecified),odorant receptor agonist call,[4],inactive
same,odorant receptor agonist call,[11],inactive
Cc1cccc(C)c1C,odorant receptor agonist call,[4],inactive
CCCCCCCCCCCC(=O)OCC,odorant receptor agonist call,[4],inactive
CC(=O)C=CC1=C(C)CCCC1(C)C,odorant receptor agonist call,[1],inactive
same,odorant receptor agonist call,[11],inactive
CCC(O)CC,odorant receptor agonist call,[4],inactive
CC(=O)O,odorant receptor agonist call,[4],inactive
same,odorant receptor agonist call,[11],inactive
CCCCCCCCCC(=O)OC,odorant receptor agonist call,[4],inactive
